ABCB1 inh: inhibitors of human ABCB1 transporter, ABCG2 counter-screen; P08183; CCRF-Adr cells, JC-1 efflux, flow cytometry; inhibition, % at 6.6 µM; 0.067% of 190,000 active; in the data active = inhibition above about 40%;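 also: higher value means more JC-1 retained so stronger ABCB1 efflux block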
FLuc inh counter: Photinus pyralis luciferase inhibition counter-screen | P08659 | ATPLite firefly luciferase biochemical luminescence, 10 min | inhibition, % at 10 µM | 1.5% of 200,000 active;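 active = inhibition above about 50% when tested at 10 µM, limit read from the data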
FLuc act counter: affects firefly luciferase, flagging false hits in luciferase stimulation screens; 200,000 tested, under 10 active; activation factor at 10 µM; ATPlite luciferase biochemical, luminescence, 10 min; 0 = ATP-free wells, 1 = DMSO control; AID 1027;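 active = luciferase activation factor, scaled between plate controls, of at least 2 with compound at 10 µM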
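Assay system: Luciferase/luciferin detection reagent, cell-free biochemical luciferase assay / Read-out: luciferase activation / Benchmarks: No-ATP low control, compound-free enzyme-plus-ATP high control / Medium: PBS buffer for ATP / Detection: luminescence measurement of luciferase light output / Schedule: 10 min at ambient temperature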
DTT redox prof: compounds producing H2O2 with reducing agent – biochemical, NIH compound library profiling, artefact control for MLSCN library redox annotation, primary screen | AID 878 | activation, % at 10 µM | DTT-dependent redox cycling H2O2, phenol red/HRP absorbance; 100% = 100 µM peroxide control, 0% = buffer | 0.03% of 200,000 active;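 active = activation of at least 50% relative to the plate's high and low controls in the primary single-dose screen; inactive = activation below 50%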;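 also: compound incubated with DTT at 0.8 mM final as the reducing agent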
Measles CPE: protection of cells from measles virus | Measles virus-infected cells, CPE protection, absorbance | protection (pct of control), % at 4 µM | 1.5% of 140,000 active; in the data active = protection mostly above about 24%, no sharp cut-off; inactive = mostly below about 26%
ABCG2 block: human ABCG2 inhibition, ABCB1 as counter-screen | AID 1325 | IgMXP3 cells, JC-1 efflux, flow cytometry | Q9UNQ0 | inhibition, % at 6.6 µM | 0.1% of 190,000 active;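 active = inhibition above 80%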
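Read-out basis: Efflux inhibition in percent versus controls | Test system: ABCG2 IgMXP3 and barcoded ABCB1 CCRF-Adr cell mix | Quantity: 3 million cells/mL in well | Schedule: 10 min at 25 °C | Control set: Nicardipine as high control, DMSO as low control | Reagent: JC-1 as fluorescent efflux pump substrate | Signal: Flow cytometry of retained JC-1 fluorescence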
ABCB1 confirm: inhibits human ABCB1 efflux, confirmed at single point. inhibition, % at 6.6 µM. shares compounds with ABCG2 block. 7% of 270 active. CCRF-Adr cells, JC-1 efflux, flow cytometry;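 active = inhibition of pump activity above 50%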
ABCG2 confirm: confirmation of human ABCG2 transporter inhibitors, ABCB1 counter-screen; shares compounds with ABCG2 block; IgMXP3 cells, JC-1 efflux, flow cytometry; inhibition, % at 6.6 µM; 6% of 270 active;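 active = inhibition above 50%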
IgMXP3 fluor: compound fluoresces at 488/530 nm in IgMXP3 cells. compound autofluorescence 488/530 nm, flow; hits give high values. shares compounds with ABCG2 block. 30% of 270 active. fluorescence at 6.6 µM. AID 1480;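 active = fluorescence in ABCG2-expressing cells above the plate's control-well mean plus 3 SD, cut at about 15 in these data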
CCRF-Adr fluor: CCRF-Adr autofluorescence flag for ABCB1 confirmation; shares compounds with ABCG2 block; CCRF-Adr cells, compound autofluorescence 488/530 nm, flow cytometry; hits give high values; fluorescence at 6.6 µM; 30% of 270 active; AID 1483;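 active = fluorescence beyond the plate control mean plus 3 SD, with a fluorescence-to-maximum score over 2, cut at about 25 in these data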
Numbers stand for hits; - = inactive; . = no result shown. In the library only some 2.7% were active in any assay of this set; here they are far more common.

SMILES	ABCB1 inh	FLuc inh counter	FLuc act counter	DTT redox prof	Measles CPE	ABCG2 block	ABCB1 confirm	ABCG2 confirm	IgMXP3 fluor	CCRF-Adr fluor
CCNC(=S)N/N=C/c1cn(Cc2ccccc2F)c2ccccc12	-	-	-	-	.	-	.	.	.	.
CCc1ccc2oc(-c3ccc(OC)cc3)cc(=Nc3c(C)n(C)n(-c4ccccc4)c3=O)c2c1	44.4	-	-	-	.	96.9	-	-	-	-
COc1ccc(-c2cc(C#N)nc(Oc3ccc(Cl)cc3)n2)cc1	-	-	-	-	-	83.5	-	-	34.8	25.6
CCc1ccc(NC(=O)CSc2nc3ccccc3c(=O)n2CCCC(=O)N2CCCC2)cc1	71.3	-	-	-	-	-	-	-	-	-
COc1ccc(S(=O)(=O)NCc2ccc(C(=O)N3CCc4ccccc4C3)cc2)cc1	-	-	-	-	-	-	.	.	.	.
CCOC(=O)c1c(-c2ccccc2)csc1NC(=O)/C(C#N)=C/c1ccc(OC)c(OC)c1	-	-	-	-	-	-	.	.	.	.
O=[N+]([O-])c1ccc(Nc2nc(Cl)nc(NCCO)n2)cc1	-	-	-	-	.	-	-	54.5	-	-
CCCCOC(=O)Nc1ccc(C(=O)OCCC)cc1	-	-	-	-	-	-	-	-	-	-
COc1ccc(CN(C)C2CCCCC2)c(C)c1C	-	-	-	-	-	-	.	.	.	.
Cc1nc2cc(-c3cccc(F)c3)nn2c(N2CCN(C(=O)c3ccco3)CC2)c1C	63.4	-	-	-	-	90.7	51.5	50.2	-	-
O=S(=O)(c1ccc(Cl)cc1)N1CCN=C1SCc1ccc(Cl)c(Cl)c1	-	-	-	-	-	85.9	-	-	-	-
CN(c1nc2nonc2nc1NC1CC1)C1CCOC1 (configuration not stated)	-	-	-	-	.	-	.	.	.	.
O=C(CNc1ccccc1-c1ccccc1)NCc1ccccc1	-	-	-	-	-	-	.	.	.	.
COc1ccc(C(=O)NC2CCCCCC2)cc1S(=O)(=O)N1CCCC1	-	-	-	-	.	-	.	.	.	.
Cc1cc(C)c(C#N)c(SCc2ccccc2[N+](=O)[O-])n1	-	-	-	-	-	101	-	-	-	-
Nc1cccc(-n2nnnc2CN2CCOCC2)c1	-	-	-	-	-	-	.	.	.	.
COc1ccc(C2C3=C(CCCC3=O)Nc3ccc4ncccc4c32)cc1OC (configuration not stated)	63.0	-	-	-	.	-	-	-	-	-
CCOC(=O)c1nn(-c2ccc3ccccc3c2)cc1O	-	-	-	-	.	-	.	.	.	.
